Results gathered from unrelated publications.
Compare with care: the assays were run in different laboratories. pIC50: −log10 of the molar value.
Observed: cell growth or viability

For `Cn1nnc2c(C(N)=O)ncn2c1=O`, the pIC50 was 2.68 (human Astrocyte; MTT).
`Nc1nc2ccc(-c3c/c(=N\c4ccccc4NC(=O)CCN4CCOCC4)c4ccccc4o3)cc2o1` gave an inhibition of -0.02% (MDA-MB-231; CCK-8; 1 µM).
The pIC50 of `COc1cc(C(=O)c2nc(-c3cccc4cc[nH]c34)c[nH]2)cc(OC)c1OC` is reported as 7.69 (A-375; MTS; 72 h).
`COc1cccc(NC(=O)Nc2ccc(Oc3nc4ccccc4n4cnnc34)cc2)c1` gave a viability of 24.6% (MDA-MB-231; MTT; 100 µM; 24 h).
`COc1cc(C(=O)c2nc(-c3cccc4[nH]ccc34)c(C)[nH]2)cc(OC)c1OC` has a pIC50 of 7.79 (A-375; MTS; 72 h).
The inhibition of `C[C@H](N)C(=O)Nc1ccccc1/N=c1\cc(-c2ccc3c(c2)OCO3)oc2ccccc12` is reported as 7.31% (MDA-MB-231; CCK-8; 1 µM).
The pIC50 of `CN(C)c1ccc(Nc2nc(-c3ccncc3)nc3c2CC(N)CC3)cc1` (stereo not drawn) is reported as 4.90 (A-375; MTT).
For `Nc1ccccc1/N=c1\cc(-c2ccc3c(c2)OCO3)oc2ccccc12`, the inhibition was 2.58% (MDA-MB-231; CCK-8; 1 µM).
For `COc1cc(C(=O)c2nc(-c3cccc4[nH]ccc34)cs2)cc(OC)c1OC`, the pIC50 was 8.25 (A-375; MTS; 72 h).
`O=C(Nc1ccccc1)Nc1ccc(Oc2nc3ccccc3n3cnnc23)cc1` has a viability of 70.1% (MDA-MB-231; MTT; 25 µM; 24 h).
`NCCC(=O)Nc1ccccc1/N=c1\cc(-c2ccc3nc(N)oc3c2)oc2cc(O)ccc12` has an inhibition of 22% (MDA-MB-231; CCK-8; 1 µM).
With `Cc1nc(Nc2ncc(C(=O)Nc3c(C)cccc3Cl)s2)cc(N2CC[C@H](O)C2)n1` the pIC50 was less than 5.00 (L-82; ATP luminescence; 72 h).
`O=C(Nc1ccc(Oc2nc3ccccc3n3cnnc23)cc1)Nc1cccc(Cl)c1` has a viability of 41.2% (MDA-MB-231; MTT; 50 µM; 24 h).
The pIC50 of `CCCCC(=O)Nc1ccc(-c2ccc3ncn(CCC)c(=O)c3c2)cn1` is reported as 6.32 (MRC5; CCK-8; 72 h).
The viability of `CNC(=O)c1cc(Oc2ccc(NC(=O)Nc3ccc(Cl)c(C(F)(F)F)c3)cc2)ccn1` is reported as 6.9% (MDA-MB-231; MTT; 100 µM; 24 h).
For `O=C(Nc1ccccc1/N=c1\cc(-c2ccc3c(c2)OCCO3)oc2cc(F)ccc12)N1CCOCC1`, the inhibition was 8.63% (MDA-MB-231; CCK-8; 1 µM).
With `COc1cc(C(=O)c2nc(-c3cccc4[nH]nnc34)c[nH]2)cc(OC)c1OC` the pIC50 was 7.20 (A-375; MTS; 72 h).
With `O=C(Nc1ccc(Cl)cc1)Nc1ccc(Oc2nc3ccccc3n3cnnc23)cc1` the viability was 56.4% (MDA-MB-231; MTT; 50 µM; 24 h).
